Results on 31 compounds are retold here after ChEMBL document CHEMBL4007511, “Synthesis and Biological Evaluation of Bile Acid Analogues Inhibitory to Clostridium difficile Spore Germination” (J Med Chem, 2017).

The structures appear in SMILES notation. Calls of active or inactive are those of the source. The rule behind the calls is not given here.

What is called Papp is a coefficient for how fast a substance crosses the barrier. For orientation: Ki means a dissociation constant, usually derived from enzyme kinetics or from competition with a known ligand. The term IC50 denotes the midpoint of a concentration-inhibition curve. In general, Papp B→A refers to how fast a substance crosses the layer from the basolateral side. The Papp A→B is the apparent permeability from the apical to the basolateral side of a cell layer.

The test system of series [1] is Clostridioides difficile. Description: Antibacterial activity against Clostridium difficile NAP1 assessed as concentration required for complete inhibition of TCA-induced spore germination measured after 20 mins under anaerobic condition. It counts as functional. To be noted: NAP1, 20 min, read-out: MEC. Put shortly: (§1)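 Spores (~0.5 McFarland, heat-treated 65 °C for 30 min) inoculated anaerobically into pre-reduced (2–3 h) BHIS (0.5% yeast extract, 0.1% L-cysteine) containing 2000 μM taurocholate plus analogue at varying concentrations; OD600 read each minute for 20 min, normalized to t0. Complete inhibition = relative OD600 ≥0.95 at 20 min; triplicate wells, solvent (DMSO or DMSO/ethanol) controls.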

The test system of series [2] is Clostridioides difficile. Description: Inhibition of TCA-induced spore germination in Clostridium difficile NAP1 at 50 uM measured after 20 mins under anaerobic condition by phase-contrast microscopic analysis. It counts as functional. An outline of the steps: (§2)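 Heat-treated spores exposed to BHIS with 2000 μM taurocholate plus analogue or DMSO control; t0 samples put on ice at once, t20 samples held 20 min at room temperature then iced; phase-bright spores and phase-dark germinated cells counted by hemocytometer under phase-contrast. % germination of total cells; relative value = (t20−t0) test/(t20−t0) control; triplicate, mean ± SD.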

Series [3] deals with Clostridioides difficile. Nature of the series: Inhibition of TCA-induced spore germination in Clostridium difficile NAP1 assessed as spore germination at 10 uM measured after 20 mins under anaerobic condition by phase-contrast microscopic analysis relative to control. It counts as functional. Also noted: scale not given: the % may be the effect or the level left. An outline of the steps: as §2

The conditions of series [4]: human, caco-2, 10 µM.
For series [5] the following is noted: human, caco-2, 10 µM. The source holds these as a separate data set.
Series [6] has as its target Clostridioides difficile. Nature of the series: Inhibition of TCA-induced spore germination in Clostridium difficile NAP1 at 0.2 mM using varying levels of TCA measured after 20 mins under anaerobic condition. It counts as functional.
For series [7], the system named is Clostridioides difficile. Description: Induction of spore germination in Clostridium difficile NAP1 at 1500 to 2000 uM measured after 20 mins under anaerobic condition.
In series [8] the test system is Clostridioides difficile. Description: Inhibition of taurocholate/glycine-induced spore germination in Clostridium difficile 630 preincubated for 15 mins followed by taurocholate/glycine addition measured every minute for 90 mins. It counts as functional.
Series [9] in a line: in vitro. Particulars: human, Caco-2.
Series [10] can be described thus: in vitro. Particulars: human, Caco-2. The source holds these as a separate data set.
Series [11] has as its system Clostridioides difficile. Nature of the series: Inhibition of TCA-induced spore germination in Clostridium difficile NAP1 assessed as compound concentration required for complete inhibition by spectrophotometric method. The series is classed as functional. Particulars: read-out: MEC. Put shortly: as §1
Series [12] addresses Clostridioides difficile. Nature of the series: Competitive inhibition of taurocholate-induced spore germination in Clostridium difficile UK1 at 0.2 mM by Michaelis-Menten kinetic analysis. It counts as functional.

For the compound `COC(=O)CC[C@@H](C)[C@H]1CC[C@H]2[C@@H]3[C@H](OC)C[C@@H]4C[C@H](O)CC[C@]4(C)[C@H]3CC[C@]12C`, the minimal effective concentration in the series on Clostridioides difficile [1] is 500 µM.
Same read-out and setting: the result for `COC(=O)CC[C@@H](C)[C@H]1CC[C@H]2[C@H]3[C@H](CC[C@]12C)[C@@]1(C)CC[C@@H](O)C[C@H]1C[C@@]3(C)O` reads 50 µM.
On to `CO[C@@H]1CC[C@@]2(C)[C@@H](C1)C[C@H](OS(=O)(=O)[O-])[C@@H]1[C@@H]2CC[C@]2(C)[C@@H]([C@H](C)CCC(=O)N3CCCC3)CC[C@@H]12.[Na+]`, for which, in the series with Clostridioides difficile [1], the minimal effective concentration worked out at 50 µM. Also, in the series with Clostridioides difficile [2], the inhibition entry was “Active”. Besides, the Activity with Clostridioides difficile [3] is given as 9%. Further, the Papp in [4] worked out at 21 nm/s; in [5], 1 nm/s. On Clostridioides difficile [6], the affinity, expressed as Ki, was 20 µM.
Consider `CCCCNC(=O)CC[C@@H](C)[C@H]1CC[C@H]2[C@@H]3[C@@H](O)C[C@@H]4C[C@H](O)CC[C@]4(C)[C@H]3CC[C@]12C`, for which the minimal effective concentration with Clostridioides difficile [1] was 500 µM.
With `CO[C@@H]1CC[C@@]2(C)[C@@H](C1)C[C@@H](O)[C@@H]1[C@@H]2CC[C@]2(C)[C@@H]([C@H](C)CCC(=O)O)CC[C@@H]12`, the minimal effective concentration in the series with Clostridioides difficile [1] was more than 100 µM. In the series on Clostridioides difficile [7], the Activity result is given as “Toxic”.
Consider `CC(=O)O[C@@H]1CC[C@@]2(C)[C@@H](C1)C[C@@H](OC(C)=O)[C@@H]1[C@@H]2CC[C@]2(C)[C@@H]([C@H](C)CCC(N)=O)CC[C@@H]12`, for which, in the series with Clostridioides difficile [1], the minimal effective concentration came to 50 µM.
Regarding `COC(=O)CC[C@@H](C)[C@H]1CC[C@H]2[C@@H]3[C@@H](OC)C[C@@H]4C[C@H](O)CC[C@]4(C)[C@H]3CC[C@]12C`, the minimal effective concentration in the series with Clostridioides difficile [1] was 500 µM.
The same measure, in the same setting: the result for `CCCCNC(=O)CC[C@@H](C)[C@H]1CC[C@H]2[C@@H]3[C@H](O)C[C@@H]4C[C@H](O)CC[C@]4(C)[C@H]3CC[C@]12C` reads 500 µM.
For `C[C@H](CCC(=O)Nc1cccc(S(=O)(=O)O)c1)[C@H]1CC[C@H]2[C@@H]3[C@H](O)C[C@@H]4C[C@H](O)CC[C@]4(C)[C@H]3C[C@H](O)[C@]12C`, the minimal effective concentration in the series with Clostridioides difficile [1] is more than 1000 µM. Besides, in the series on Clostridioides difficile [8], 58 µM corresponded to half-maximal inhibition (IC50). The Activity in the series with Clostridioides difficile [3] stood at 78%.
In “in vitro [9]”, `CO[C@@H]1CC[C@@]2(C)[C@@H](C1)C[C@@H](OS(=O)(=O)[O-])[C@@H]1[C@@H]2CC[C@]2(C)[C@@H]([C@H](C)CCC(=O)c3nnn[n-]3)CC[C@@H]12.[Na+].[Na+]` had a Papp B→A at 10 µM of 4 nm/s. Moreover, the minimal effective concentration in the series on Clostridioides difficile [1] amounted to 25 µM. In addition, the Activity with Clostridioides difficile [3] is 51%. In “in vitro [10]”, this compound yielded a Papp A→B at 10 µM of 4 nm/s.
For `C[C@H](CCC(C)(C)O)[C@H]1CC[C@H]2[C@H]3[C@H](CC[C@]12C)[C@@]1(C)CC[C@@H](O)C[C@H]1C[C@@]3(C)O`, the minimal effective concentration in the series on Clostridioides difficile [1] is more than 1000 µM.
For the compound `COC(=O)CC[C@@H](C)[C@H]1CC[C@H]2[C@@H]3[C@H](OC)C[C@@H]4C[C@H](OC)CC[C@]4(C)[C@H]3CC[C@]12C`, the minimal effective concentration in the series with Clostridioides difficile [1] came out at 500 µM.
On to `COC(=O)CC[C@@H](C)[C@H]1CC[C@H]2[C@@H]3[C@@H](O)C[C@@H]4C[C@H](O)CC[C@]4(C)[C@H]3CC[C@]12C`, for which the minimal effective concentration with Clostridioides difficile [1] was found to be 50 µM.
Take `CC(=O)O[C@@H]1CC[C@@]2(C)[C@@H](C1)C[C@H](OC(C)=O)[C@@H]1[C@@H]2CC[C@]2(C)[C@@H]([C@H](C)CCC(N)=O)CC[C@@H]12`: in the series with Clostridioides difficile [1], the minimal effective concentration is 50 µM. The Activity result in the series on Clostridioides difficile [7] is on record as “Toxic”.
Regarding `CO[C@@H]1CC[C@@]2(C)[C@@H](C1)C[C@H](OC)[C@@H]1[C@@H]2CC[C@]2(C)[C@@H]([C@H](C)CCC(=O)O)CC[C@@H]12`, the minimal effective concentration in the series with Clostridioides difficile [1] was more than 1000 µM. The Activity in the series with Clostridioides difficile [3] turned out to be 75%.
With `C[C@H](CCC(=O)NC(C)(C)CO)[C@H]1CC[C@H]2[C@@H]3[C@H](O)C[C@@H]4C[C@H](O)CC[C@]4(C)[C@H]3CC[C@]12C`, the minimal effective concentration in the series with Clostridioides difficile [1] came out at 500 µM.
As to `CO[C@@H]1CC[C@@]2(C)[C@@H](C1)C[C@H](OC)[C@@H]1[C@@H]2CC[C@]2(C)[C@@H]([C@H](C)CCC(=O)N3CCCC3)CC[C@@H]12`, the minimal effective concentration in the series with Clostridioides difficile [1] came out at 1000 µM.
Turning to `C[C@H](CCC(=O)O)[C@H]1CC[C@H]2[C@@H]3C[C@H](O)[C@@H]4C[C@H](O)CC[C@]4(C)[C@H]3CC[C@]12C` [HYODEOXYCHOLIC_ACID], in the series with Clostridioides difficile [1], the minimal effective concentration was 500 µM. For the same compound, the Activity entry with Clostridioides difficile [7] is “Toxic”.
`COC(=O)CC[C@@H](C)[C@H]1CC[C@H]2[C@@H]3[C@@H](O)C[C@@H]4C[C@H](OC)CC[C@]4(C)[C@H]3CC[C@]12C`: the minimal effective concentration in the series on Clostridioides difficile [1] turned out to be 500 µM.
Turning to `COC(=O)CC[C@@H](C)[C@H]1CC[C@H]2[C@@H]3[C@H](O)C[C@@H]4C[C@H](OC)CC[C@]4(C)[C@H]3CC[C@]12C`, the minimal effective concentration in the series with Clostridioides difficile [1] came to 500 µM.
As for `CO[C@@H]1CC[C@@]2(C)[C@@H](C1)C[C@@H](OC)[C@@H]1[C@@H]2CC[C@]2(C)[C@@H]([C@H](C)CCC(=O)N3CCCC3)CC[C@@H]12`, the minimal effective concentration in the series on Clostridioides difficile [1] was determined as 500 µM.
On the same count and under the same terms, the value for `C[C@H](CCC(=O)O)[C@H]1CC[C@H]2[C@@H]3[C@@H](OS(=O)(=O)O)C[C@@H]4C[C@H](O)CC[C@]4(C)[C@H]3CC[C@]12C` was 3000 µM.
Consider `CO[C@@H]1CC[C@@]2(C)[C@@H](C1)C[C@H](O)[C@@H]1[C@@H]2CC[C@]2(C)[C@@H]([C@H](C)CCC(=O)O)CC[C@@H]12`, for which, in the series on Clostridioides difficile [1], the minimal effective concentration was more than 500 µM. Besides, the Activity entry with Clostridioides difficile [7] is listed as “Toxic”.
Take `COC(=O)CC[C@@H](C)[C@H]1CC[C@H]2[C@@H]3C[C@H](O)[C@@H]4C[C@H](O)CC[C@]4(C)[C@H]3CC[C@]12C`: the minimal effective concentration in the series with Clostridioides difficile [1] came out at 500 µM.
As to `C[C@H](CCC(=O)O)[C@H]1CC[C@H]2[C@@H]3[C@@H](O)C[C@@H]4C[C@H](O)CC[C@]4(C)[C@H]3CC[C@]12C` [URSODIOL], the minimal effective concentration with Clostridioides difficile [11] came out at 500 µM.
Take `C[C@H](CCC(=O)N1CCCC1)[C@H]1CC[C@H]2[C@@H]3[C@H](O)C[C@@H]4C[C@H](O)CC[C@]4(C)[C@H]3CC[C@]12C`: the minimal effective concentration in the series with Clostridioides difficile [1] came to 50 µM.
Turning to `CO[C@H]1C[C@@H]2C[C@H](O)CC[C@]2(C)[C@H]2CC[C@]3(C)[C@@H]([C@H](C)CCC(=O)O)CC[C@H]3[C@H]12`, the minimal effective concentration with Clostridioides difficile [1] is more than 500 µM. Further, the Activity entry with Clostridioides difficile [7] is reported as “Toxic”.
As for `COC(=O)CC[C@@H](C)[C@H]1CC[C@H]2[C@@H]3[C@H](O)C[C@@H]4C[C@H](O)CC[C@]4(C)[C@H]3CC[C@]12C`, the minimal effective concentration with Clostridioides difficile [1] is 500 µM. Besides, the Ki on Clostridioides difficile [12] amounted to 44 µM; at Clostridioides difficile [6], 118 µM. For the same compound, in the series on Clostridioides difficile [3], the Activity stood at 73%.
Consider `C[C@H](CCC(=O)O)[C@H]1CC[C@H]2[C@@H]3[C@H](O)C[C@@H]4C[C@H](O)CC[C@]4(C)[C@H]3CC[C@]12C` [CHENODIOL], for which the minimal effective concentration in the series with Clostridioides difficile [1] was determined as 500 µM.
`C[C@H](CCC(=O)N1CCCC1)[C@H]1CC[C@H]2[C@@H]3[C@@H](O)C[C@@H]4C[C@H](O)CC[C@]4(C)[C@H]3CC[C@]12C`: in the series with Clostridioides difficile [1], the minimal effective concentration was found to be 100 µM.
Regarding `COC(=O)CC[C@@H](C)[C@H]1CC[C@H]2[C@@H]3[C@@H](OC)C[C@@H]4C[C@H](OC)CC[C@]4(C)[C@H]3CC[C@]12C`, the minimal effective concentration with Clostridioides difficile [1] worked out at 500 µM.
